Laboratory results: ChEMBL document CHEMBL1153396, “Carbonic anhydrase inhibitors. Inhibition of the beta-class enzymes from the fungal pathogens Candida albicans and Cryptococcus neoformans with aliphatic and aromatic carboxylates” (Bioorg Med Chem, 2009)

Legend:
[1] = Inhibition of Cryptococcus neoformans Can2
Summary of the method: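 Recombinant purified Can2. Stopped-flow CO2 hydration assay read with 0.2 mM phenol red at 557 nm, in TRIS pH 8.3 with 20 mM NaClO4 or Na2SO4 for ionic strength. Initial rates followed over 10–100 s, CO2 1.7–17 mM, uncatalyzed rate subtracted. Enzyme and inhibitor preincubated 15 min at room temperature. Ki from non-linear least squares, mean of at least three determinations.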

Carbonic anhydrase = molecular target: T1, Carbonic anhydrase (Candida albicans (strain SC5314 / ATCC MYA-2876) (Yeast), UniProt Q5AJ71); assay: Inhibition of Candida albicans Nce103
T1 sequence (Q5AJ71 whole entry): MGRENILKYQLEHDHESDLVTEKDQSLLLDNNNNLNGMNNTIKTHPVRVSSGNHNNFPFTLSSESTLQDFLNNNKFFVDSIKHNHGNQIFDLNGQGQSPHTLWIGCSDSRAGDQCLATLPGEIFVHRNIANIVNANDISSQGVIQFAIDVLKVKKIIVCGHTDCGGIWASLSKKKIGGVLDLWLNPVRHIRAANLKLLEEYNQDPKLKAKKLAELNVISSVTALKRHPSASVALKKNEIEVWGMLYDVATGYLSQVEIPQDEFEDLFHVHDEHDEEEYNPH
Summary of the method: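 Recombinant purified C. albicans Nce103. Stopped-flow CO2 hydration assay with phenol red indicator (0.2 mM) read at 557 nm. Tris buffer pH 8.3 with 20 mM Na2SO4 or NaClO4 for ionic strength. CO2 1.7–17 mM. Initial rates over 10–100 s, uncatalyzed rate subtracted. Enzyme and inhibitor preincubated 15 min at room temperature. Ki by non-linear least squares from three assays.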

Carbonic anhydrase 2 = Carbonic anhydrase 2 (Homo sapiens, UniProt P00918); assay: Inhibition of human carbonic anhydrase2

Row | SMILES | Ki [1] [µM] | Ki (Carbonic anhydrase) [µM] | Ki (Carbonic anhydrase 2) [µM]
1 | O=C(O)c1c(F)c(F)cc(F)c1F | 49.1 | 61.6 | 
2 | CC(=O)[O-].[Na+] [SODIUM ACETATE] | 7.3 | 36 | 
3 | CCCC(=O)[O-].[Na+] [SODIUM BUTYRATE] | 225 | 26.9 | 1030
4 | CC(=O)C(=O)O [PYRUVATE SODIUM] | 787 | 106 | 
5 | CCCCC(=O)[O-].[Na+] [SODIUM VALERATE] | 42.8 | 94 | 257
6 | O=C[O-].[Na+] [SODIUM FORMATE] | 53.5 | 35.1 | 
7 | O=C([O-])C[C@H](O)C(=O)[O-].[Na+].[Na+] | 899 | 87.7 | 1870
8 | O=C([O-])CC(=O)[O-].[Na+].[Na+] [DISODIUM MALONATE] | 793 | 26.3 | 
9 | C[C@H](O)C(=O)[O-].[Na+] | 953 | 46.8 | 3220
10 | CCC(=O)[O-].[Na+] [SODIUM PROPIONATE] | 404 | 51.5 | 960
11 | O=C([O-])/C=C\C(=O)[O-].[Na+].[Na+] [SODIUM MALEATE] | 8.7 | 8.6 | 989
12 | O=C([O-])c1ccccc1.[Na+] [SODIUM BENZOATE] | 1270 | 24.4 | 
13 | O=C([O-])CC(O)(CC(=O)[O-])C(=O)[O-].[Na+].[Na+].[Na+] [SODIUM CITRATE] | 88.6 | 39.1 | 
14 | O=C([O-])C(=O)[O-].[Na+].[Na+] [SODIUM OXALATE] | 67.7 | 37.7 | 
